# Screening results (PubChem BioAssay)
# Runt-CBFb FRET = inhibitors of human RUNX1 Runt domain binding to CBFb; Q01196+Q13951; Cerulean-Runt/Venus-CBFb FRET ratio 530/480, 1 h; inhibition, % at 20 µM; 220,000 tested, 0.46% active;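 active means inhibition over about 50% at 20 µM in the single-dose screen, limit read from the data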;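 further: 0% = DMSO wells and 100% = excess unlabeled CBFb competitor control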
# Target sequence (Q01196 whole entry, looked up, the tested form may be a part): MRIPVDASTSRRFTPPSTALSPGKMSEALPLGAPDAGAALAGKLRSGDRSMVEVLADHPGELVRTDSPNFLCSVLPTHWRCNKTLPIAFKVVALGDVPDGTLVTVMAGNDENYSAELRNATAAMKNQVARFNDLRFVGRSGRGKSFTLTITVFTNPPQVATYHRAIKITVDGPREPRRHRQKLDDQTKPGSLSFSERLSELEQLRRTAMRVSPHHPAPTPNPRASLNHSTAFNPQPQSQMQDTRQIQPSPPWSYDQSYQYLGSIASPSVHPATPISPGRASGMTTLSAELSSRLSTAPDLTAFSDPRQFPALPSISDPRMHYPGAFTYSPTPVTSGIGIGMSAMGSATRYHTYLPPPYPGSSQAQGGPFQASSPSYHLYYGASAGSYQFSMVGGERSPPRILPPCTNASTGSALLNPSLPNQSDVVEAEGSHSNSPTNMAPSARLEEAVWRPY
# Target sequence (Q13951 whole entry, looked up, the tested form may be a part): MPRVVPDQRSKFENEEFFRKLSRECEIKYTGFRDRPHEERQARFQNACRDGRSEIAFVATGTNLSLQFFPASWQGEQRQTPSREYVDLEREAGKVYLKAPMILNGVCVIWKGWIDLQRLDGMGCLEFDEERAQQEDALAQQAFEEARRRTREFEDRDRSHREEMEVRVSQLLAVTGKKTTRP
#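 test system = Cerulean-Runt domain fusion protein, energy donor | probe or stimulus = Venus-CBFb binding partner, 100 nM | incubation = two 1 h room-temperature incubations shielded from light | detection = fluorescence energy transfer, 422 nm excitation, 530/480 nm emission | measure = loss of energy transfer signal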
# Hck-Nef inh = blocks Nef-activated human Hck kinase; 220,000 tested, 0.68% active; Recombinant Hck-YEEI plus Nef, Z-Lyte FRET kinase assay; inhibition, % at 20 µM;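 active means Hck-Nef kinase inhibition above about 50%, limit read from the data; inactive means inhibition below that limit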;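 further: 0% = DMSO with Hck plus Nef and 100% = Hck alone without Nef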
# pCIP destab = p/CIP protein destabilization; 290,000 tested, 0.01% active; Q05BA5; AID 1984; F442A p/CIP-EGFP cells, EGFP fluorescence, 16 h; decrease of EGFP signal, % at 10 µM;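 active means EGFP signal decrease of at least 30% at 10 µM or well 3 SD below plate mean, unless failing retest; inactive means the rest, including hits failing retest or dose response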
# RanGTP-Impb inh = inhibitors of RanGTP-importin-beta interaction, primary screen, biochemical, FRET, CFP-Ran, YFP-importin-beta, homogeneous | cell-free CFP-Ran/YFP-importin-beta FRET ratio | inhibition, % (test concentration not listed) | 300,000 tested, 1.1% active | AID 2216;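 active means more than half of the replicate wells show a fall in the fluorescence ratio signal beyond about 16%, limit read from the data, passing the limit was not always enough; inconclusive means exactly half of the replicate wells pass the set limit; inactive means fewer than half of replicates pass the limit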;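 further: 0% = DMSO wells and 100% = Ran loaded with GDP instead of GTP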
# Runt-SMMHC FRET = Runt domain-CBFb-SMMHC interaction inhibition | Cerulean-Runt/Venus-CBFb-SMMHC FRET ratio 530/480, 1 h | Q01196+Q13951 | inhibition, % at 20 µM | 220,000 tested, 0.74% active;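 active means mean inhibition across duplicate retests at 20 µM reaching about 50%, limit read from the data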;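 further: 0% = DMSO wells and 100% = wells with excess untagged CBFb-SMMHC; inhibitors lower the FRET ratio by blocking Runt binding to CBFb-SMMHC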
# Pemphigus Ab inh = human desmoglein-3 autoantibody binding inhibition; 310,000 tested, 0.48% active; P32926; binding (percent of control), % at 10 µM; DSG3-coupled beads, scFv-anti-DSG3-GFP binding, flow cytometry; active compounds read low;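 active means binding more than 3 SD below its plate's average and above zero; inconclusive means below that plate limit but binding exactly zero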;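 further: hits lower antibody fragment binding to DSG3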
# An asterisk follows results filed as active; ? = inconclusive; . = no result shown. In the library only some 2.1% were active in any assay of this set; here they are far more common.
SMILES,Runt-CBFb FRET,Hck-Nef inh,pCIP destab,RanGTP-Impb inh,Runt-SMMHC FRET,Pemphigus Ab inh
COc1ccc2oc(=O)c(C(=O)NCC3CCCO3)cc2c1 (configuration not stated),12,3,-19,9,23,99
Cc1ccc(C(=O)Nc2cccc3ccccc23)cc1,.,.,-1,-2,.,100
CCOc1ccc(N2CC(=O)SC2=S)cc1,-2,-1,-9,-3,4,103
CC(=O)c1c(C)[nH]c(C(=O)OCC(=O)Nc2nnc(-c3ccccc3)o2)c1C,.,.,.,.,.,100
COc1ccc(CCNC(=O)c2c(C)nc3ccccn23)cc1OC,1,19,-10,6,0,92
Nc1ccccc1NC(=O)CCn1c(=S)[nH]c2ccccc2c1=O,.,.,-22,-3,.,104
O=C(c1ccc2c(=O)n3c(nc2c1)CCC3)N1CCN(S(=O)(=O)c2ccccc2Br)CC1,.,.,.,.,.,92
c1csc(-c2nnc(Cc3cccc4ccccc34)o2)c1,0,-6,-3,1,3,106
COc1ccc(OC[C@@H](O)CNC(=O)c2cccc3c2C(=O)c2ccc(-c4ccc(F)cc4OCc4ccccc4)cc2S3(=O)=O)cc1,.,.,.,.,.,60*
CCc1c(C)c(C#N)c2nc3ccccc3n2c1Cl,-10,4,3,21*,-31,.
COc1cc2[nH]c(Cl)c([N+](=O)[O-])c2cc1OC,4,22,4,19*,36,94
O=C(NC(=S)Nc1nc2c(s1)CCCC2)c1ccccc1,3,1,-5,-1,2,100
CC1(C)CC(=O)c2cnc3c(C#N)cnn3c2C1,0,-7,8,115*,-2,99
COc1ccc(-c2nnc(-c3cc4c(ccc5ccccc54)oc3=O)o2)cc1,16,2,5,-6,39,101
CCn1c(=O)n(CC(=O)Nc2cccc(OC)c2)c(=O)c2ccccc21,1,-10,-9,1,-1,108
COc1cccc2sc3cc(C#CC4(O)CCCCC4)ccc3c(=O)c12,.,.,.,.,.,97
Cc1c(NC(=O)CN2C(=O)NC(CCc3ccccc3)C2=O)c(=O)n(-c2ccccc2)n1C (configuration not stated),0,-7,-8,34*,2,107
O=S(=O)(Nc1c(S(=O)(=O)c2ccccc2)c2nc3ccccc3nc2n1C1CCCCC1)c1ccccc1,4,53*,12,6,11,115
CSc1ncccc1C(=O)OCc1ccc([N+](=O)[O-])cc1,-2,-1,-10,4,1,79*
CC1(C)Cc2c(C#N)c(NC3CCCCC3)nc(-c3ccco3)c2CO1,8,35,8,10,9,.
COc1cccc2[nH]c3ccccc3c(=O)c12,.,.,-5,127*,.,103
CC(=O)C1C(c2ccc([N+](=O)[O-])cc2)c2c(noc2C)CC1(C)O (configuration not stated),0,14,5,-1,-2,117
CCOCCCn1c(=NC(=O)c2cccs2)c(C#N)cc2c(=O)n3cccc(C)c3nc21,76*,20,-2,121*,81*,104
CCOC(=O)c1cc2c(=O)n3cccc(C)c3nc2n(Cc2ccco2)c1=NC(=O)c1cccnc1,102*,15,8,.,63*,99
CCOC(=O)c1cc2c(=O)n3ccccc3nc2n(Cc2ccco2)c1=NC(=O)c1cccnc1,52*,12,-13,3,46,100
SMILES,Runt-CBFb FRET,Hck-Nef inh,pCIP destab,RanGTP-Impb inh,Runt-SMMHC FRET,Pemphigus Ab inh
Cc1cc(C)c(C#N)c(SC(F)F)n1,0,-2,-2,98*,-1,105
Cc1oc2c(CN3CCC(C)CC3)c(O)ccc2c(=O)c1-c1ccccc1,.,.,-13,-2,.,94
CCc1nnc(NC(=O)C(C)Sc2ccccc2)s1 (configuration not stated),0,1,0,25*,0,100
Fc1ccc(CSc2nc3ncccc3[nH]2)cc1,102*,-1,-13,?,110,.
CCOC(=O)N1CCC(NC(=O)c2cc3cc4cc(OC)ccc4nc3o2)CC1,-4,2,-13,21*,2,69
Cc1cc2oc(C(=O)Nc3ccc(S(=O)(=O)Nc4nccs4)cc3)cc(=O)c2cc1Cl,-14,9,-6,-3,-14,102
COc1ccc(NC(=O)CN(C)C(=O)c2cc3c(s2)CCCCC3)cc1,.,.,-8,-3,.,110
COc1ccc2c(c1)c1ccc3c(c1n2C)C(=O)C=CC3=O,64*,18,-44,.,41,91
CCOC(=O)N1CCN(c2c(N3CCN(c4ccc(OC)cc4)CC3)c(=O)c2=O)CC1,3,1,-21,-2,4,100
O=C(N/N=C/c1ccc([N+](=O)[O-])cc1)c1[nH]ncc1Br,0,22,0,-5,-7,59*
CCOC(=O)C1CCN(S(=O)(=O)c2ccc3c(c2)N(C(C)=O)CC(C)S3)CC1 (configuration not stated),.,.,-33,2,.,85
CCN(CC)c1ccc2c(O)cc(=O)oc2c1,0,20,9,5,-5,107
CCOc1ccccc1OCCC(=O)NNC(=O)Cn1nc(C)cc1C,.,.,.,-3,.,100
O=C(CCC(=O)c1ccccc1)Nc1ccccc1,.,.,.,0,.,80*
CCN(CC)C(=O)C1=C(C)N(CCCOC)C(=O)C(CC(=O)NCc2ccco2)C1 (configuration not stated),.,.,.,.,.,110
COc1ccc(C(C)=O)cc1COc1ccc(Cl)cc1Cl,-2,-3,-1,-1,-2,83*
CC(C)c1cc(NCC2CCCO2)n2c(nc3ccccc32)c1C#N (configuration not stated),23,108*,-23,-3,46,.
Cc1ccc(/C=N/Nc2ccc(C(=O)O)cc2)o1,1,22,10,8,0,93
FC(F)(F)c1nnc2c(Sc3ccccn3)nc3ccccc3n12,16,0,-18,8,51*,103
CN1CCc2cc3c(c4c2[C@H]1[C@H](O)c1ccccc1-4)OCO3,-150,-2,-6,-2,79,103
CCOC(=O)c1c(-c2cccs2)csc1NC(=O)C(C)(C)C,110*,-2,-5,-3,-6,106
COc1cccc(C2C3CN(C)CC=C3C(C#N)=C(N)C2(C#N)C#N)c1OC (configuration not stated),74*,12,-31,39*,62*,100
COC(=O)c1ccc2c(=O)n(CCCCCC(=O)NCc3ccc4c(c3)OCO4)c(=O)[nH]c2c1,0,3,-13,35*,2,92
COc1ccc(S(=O)(=O)NCCc2cn3nc(C)c(C)nc3n2)cc1C,.,.,1,11,.,105
